The results in this text go back to ChEMBL document CHEMBL1127348, “3-Amino-5,5-dimethylhexanoic acid. Synthesis, resolution, and effects on carnitine acyltransferases” (J Med Chem, 1994).

For orientation: Ki means the equilibrium dissociation constant of an inhibitor or competing ligand from its target. Read a high Ki as lower affinity. Broadly, the inhibition is the percentage by which the read-out fell short of the control. One may read the Km as the substrate concentration at which the rate is half of its maximum.

For series [1], the target named is T1, Carnitine O-palmitoyltransferase 2, mitochondrial (Rattus norvegicus, UniProt P18886).
T1 sequence (P18886 whole entry): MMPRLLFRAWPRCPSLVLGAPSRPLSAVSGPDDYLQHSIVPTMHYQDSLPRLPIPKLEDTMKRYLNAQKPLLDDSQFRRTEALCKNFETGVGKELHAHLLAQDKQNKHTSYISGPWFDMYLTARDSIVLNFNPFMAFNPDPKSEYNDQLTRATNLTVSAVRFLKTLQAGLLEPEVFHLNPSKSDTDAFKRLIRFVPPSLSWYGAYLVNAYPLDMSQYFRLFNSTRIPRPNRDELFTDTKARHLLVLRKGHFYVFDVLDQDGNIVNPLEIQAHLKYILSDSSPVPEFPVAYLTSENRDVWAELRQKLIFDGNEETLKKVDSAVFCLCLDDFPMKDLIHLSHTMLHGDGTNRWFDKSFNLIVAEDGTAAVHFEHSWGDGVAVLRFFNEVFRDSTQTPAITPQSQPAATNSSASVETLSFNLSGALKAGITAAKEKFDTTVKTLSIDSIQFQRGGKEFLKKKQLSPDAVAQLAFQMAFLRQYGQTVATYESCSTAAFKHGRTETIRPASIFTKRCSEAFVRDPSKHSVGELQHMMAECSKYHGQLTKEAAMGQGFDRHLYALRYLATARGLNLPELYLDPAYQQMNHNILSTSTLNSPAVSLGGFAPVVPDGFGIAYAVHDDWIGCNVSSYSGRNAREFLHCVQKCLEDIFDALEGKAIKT
The series can be described thus: Tested against neonatal rat cardiac myocyte carnitine palmitoyltransferase 2.

For series [2], the target named is T2, Carnitine O-palmitoyltransferase 1, muscle isoform (Rattus norvegicus, UniProt Q63704).
T2 sequence (Q63704 whole entry): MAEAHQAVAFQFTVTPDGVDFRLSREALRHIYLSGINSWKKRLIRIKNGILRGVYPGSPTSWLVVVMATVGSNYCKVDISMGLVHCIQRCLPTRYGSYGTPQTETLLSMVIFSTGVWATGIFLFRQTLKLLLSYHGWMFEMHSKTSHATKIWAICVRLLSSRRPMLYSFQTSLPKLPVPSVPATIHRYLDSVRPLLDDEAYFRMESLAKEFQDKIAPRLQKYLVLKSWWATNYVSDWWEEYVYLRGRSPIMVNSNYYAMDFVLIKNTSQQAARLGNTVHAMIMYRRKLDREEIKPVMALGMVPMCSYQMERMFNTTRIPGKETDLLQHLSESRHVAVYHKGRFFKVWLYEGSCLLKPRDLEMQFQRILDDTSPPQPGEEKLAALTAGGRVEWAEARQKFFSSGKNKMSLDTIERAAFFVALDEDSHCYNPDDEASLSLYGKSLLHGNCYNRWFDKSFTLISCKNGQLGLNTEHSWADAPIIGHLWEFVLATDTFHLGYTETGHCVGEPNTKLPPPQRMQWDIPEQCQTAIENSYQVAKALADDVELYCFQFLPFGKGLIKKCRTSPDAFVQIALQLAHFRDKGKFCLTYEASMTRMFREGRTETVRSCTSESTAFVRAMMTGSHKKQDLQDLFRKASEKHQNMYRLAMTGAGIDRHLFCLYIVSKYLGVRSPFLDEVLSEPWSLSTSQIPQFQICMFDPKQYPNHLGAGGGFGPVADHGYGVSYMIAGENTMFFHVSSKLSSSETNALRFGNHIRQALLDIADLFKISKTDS
The experiment in a line: Tested against neonatal rat cardiac myocyte carnitine palmitoyltransferase 1.

Series [3] concerns the target T3, Carnitine O-palmitoyltransferase 1, liver isoform (Rattus norvegicus) (UniProt P32198).
T3 sequence (whole entry): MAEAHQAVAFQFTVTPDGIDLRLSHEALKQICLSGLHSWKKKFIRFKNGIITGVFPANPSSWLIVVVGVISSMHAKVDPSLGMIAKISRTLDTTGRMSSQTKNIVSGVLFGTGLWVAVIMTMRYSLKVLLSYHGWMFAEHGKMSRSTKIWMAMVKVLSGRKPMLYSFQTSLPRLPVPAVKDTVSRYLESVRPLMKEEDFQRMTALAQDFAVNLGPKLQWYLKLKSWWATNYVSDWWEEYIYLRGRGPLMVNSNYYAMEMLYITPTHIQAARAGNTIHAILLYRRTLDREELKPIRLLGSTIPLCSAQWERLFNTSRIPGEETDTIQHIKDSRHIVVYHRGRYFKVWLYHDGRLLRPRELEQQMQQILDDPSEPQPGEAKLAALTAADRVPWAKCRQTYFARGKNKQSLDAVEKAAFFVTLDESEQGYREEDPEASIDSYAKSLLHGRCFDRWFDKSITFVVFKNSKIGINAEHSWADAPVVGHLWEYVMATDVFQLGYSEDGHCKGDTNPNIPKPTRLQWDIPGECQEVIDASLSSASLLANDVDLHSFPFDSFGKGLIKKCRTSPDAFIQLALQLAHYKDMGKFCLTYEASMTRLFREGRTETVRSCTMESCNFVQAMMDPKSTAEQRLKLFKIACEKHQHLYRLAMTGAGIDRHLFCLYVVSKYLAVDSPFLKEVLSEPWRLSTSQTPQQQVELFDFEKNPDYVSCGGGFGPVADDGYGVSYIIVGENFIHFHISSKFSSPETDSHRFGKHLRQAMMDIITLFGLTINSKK
The series can be described thus: Percent inhibition was measured on rat liver carnitine palmitoyltransferase at 5 uM.

The target of series [4] is T2, Carnitine O-palmitoyltransferase 1, muscle isoform. The experiment in a line: Tested against neonatal rat cardiac myocyte carnitine palmitoyltransferase 1; no effect.
Substrate in series [5]: C[N+](C)(C)C[C@H](O)CC(=O)[O-]
The series can be described thus: (§1) Kinetic constants tested against pigeon breast carnitine acyltransferase. The following applies: Columba livia. Put shortly: (§2)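 Purified pigeon breast CAT, 25 °C, 1 mL. Reverse: 100 mM MOPS, 5 mM EDTA, 0.25 mM CoASH; started with varying D,L-acetylcarnitine; read at 232 nm. Inhibitor at 0, 5.00 or 10.00 mM final; points mean of 2–5 determinations; nonlinear regression fit.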

Substrate in series [6]: C[N+](C)(C)CC(N)CC(=O)[O-]
Described as §1. Conditions: Columba livia; call rule not given here. Put shortly:
as §2

Turning to `C[N+](C)(C)C[C@H](O)CC(=O)[O-]` [LEVOCARNITINE], the Ki in series [1] and in series [2] was 0.1 mM each time. Turning to `CC(=O)NC(CC(=O)[O-])C[N+](C)(C)C` (configuration not stated), the inhibition in series [3] worked out at 15%.

Molecule `CC(C)(C)C[C@@H](O)CC(=O)O` registered a Ki in series [1] of 6.7 mM. In turn, `CC(C)(C)C[C@H](O)CC(=O)O` displayed a Ki in series [1] of 2.2 mM.

For `CC(C)(C)CC(O)CC(=O)O` (configuration not stated), the figures for the Ki in series [1] and in series [2] were 2.8 mM and 3.6 mM, respectively.

Regarding `C[N+](C)(C)CC(N)CC(=O)[O-]` (configuration not stated), the inhibition in series [3] came out at 64%. Take `CC(C)(C)CC(N)CC(=O)O` (configuration not stated): the Ki in series [1] is 20 mM; in series [4] it was “Not Active”.

B1: Carnitine O-acetyltransferase (Homo sapiens), P43155 (protein)
chain: MLAFAARTVVKPLGFLKPFSLMKASSRFKAHQDALPRLPVPPLQQSLDHYLKALQPIVSEEEWAHTKQLVDEFQASGGVGERLQKGLERRARKTENWLSEWWLKTAYLQYRQPVVIYSSPGVMLPKQDFVDLQGQLRFAAKLIEGVLDFKVMIDNETLPVEYLGGKPLCMNQYYQILSSCRVPGPKQDTVSNFSKTKKPPTHITVVHNYQFFELDVYHSDGTPLTADQIFVQLEKIWNSSLQTNKEPVGILTSNHRNSWAKAYNTLIKDKVNRDSVRSIQKSIFTVCLDATMPRVSEDVYRSHVAGQMLHGGGSRLNSGNRWFDKTLQFIVAEDGSCGLVYEHAAAEGPPIVTLLDYVIEYTKKPELVRSPLVPLPMPKKLRFNITPEIKSDIEKAKQNLSIMIQDLDITVMVFHHFGKDFPKSEKLSPDAFIQMALQLAYYRIYGQACATYESASLRMFHLGRTDTIRSASMDSLTFVKAMDDSSVTEHQKVELLRKAVQAHRGYTDRAIRGEAFDRHLLGLKLQAIEDLVSMPDIFMDTSYAIAMHFHLSTSQVPAKTDCVMFFGPVVPDGYGVCYNPMEAHINFSLSAYNSCAETNAARLAHYLEKALLDMRALLQSHPRAKL
As to B1, the Km was found to be 300 µM in series [5] and 3800 µM in series [6].
